Laboratory results published in ChEMBL document CHEMBL3421585, “Structure-Based Design of Potent and Selective Inhibitors of the Metabolic Kinase PFKFB3” (J Med Chem, 2015).
Converted amounts (≈) assume the structure as drawn.

Columns and labels:
[1] = Lipophilicity, log D of the compound at pH 7.4; details: buffer
[2] = molecular target: T1, 6-phosphofructo-2-kinase/fructose-2,6-bisphosphatase 3 (Homo sapiens, UniProt Q16875); assay: Inhibition of PFKFB3 in human A549 cells assessed as decrease in lactate secretion after 4 hrs; type: cell-based
T1 sequence (Q16875 whole entry): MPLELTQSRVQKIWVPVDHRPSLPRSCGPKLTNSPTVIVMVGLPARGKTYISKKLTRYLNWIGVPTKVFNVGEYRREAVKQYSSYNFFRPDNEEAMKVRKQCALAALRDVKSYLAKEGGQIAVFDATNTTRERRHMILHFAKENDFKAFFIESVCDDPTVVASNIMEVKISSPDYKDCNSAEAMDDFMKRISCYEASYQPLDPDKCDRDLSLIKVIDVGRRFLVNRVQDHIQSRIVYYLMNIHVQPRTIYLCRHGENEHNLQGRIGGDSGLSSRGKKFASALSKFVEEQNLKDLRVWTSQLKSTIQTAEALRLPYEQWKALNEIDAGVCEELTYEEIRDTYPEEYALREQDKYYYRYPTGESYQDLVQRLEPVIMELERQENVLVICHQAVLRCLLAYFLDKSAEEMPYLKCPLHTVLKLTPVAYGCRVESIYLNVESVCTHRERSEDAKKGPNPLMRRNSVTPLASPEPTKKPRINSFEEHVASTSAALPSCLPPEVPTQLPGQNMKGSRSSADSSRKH
Outline: (§1)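 A549 cells; fructose-1,6-bisphosphate or lactate production measured.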

[3] = molecular target: T1, 6-phosphofructo-2-kinase/fructose-2,6-bisphosphatase 3; assay: Inhibition of PFKFB3 in human A549 cells assessed as reduction of fructose-1,6-bisphosphate formation after 4 hrs by MS/MS analysis; type: cell-based; outline: as §1
[4] = molecular target: 6-phosphofructo-2-kinase/fructose-2,6-bisphosphatase 2 (Homo sapiens, UniProt O60825); assay: Inhibition of recombinant human PFKFB2 using fructose 6 phosphate as substrate assessed as ADP generation after 1 hr by ADP Glo assay
Chain of 6-phosphofructo-2-kinase/fructose-2,6-bisphosphatase 2 (O60825 whole entry): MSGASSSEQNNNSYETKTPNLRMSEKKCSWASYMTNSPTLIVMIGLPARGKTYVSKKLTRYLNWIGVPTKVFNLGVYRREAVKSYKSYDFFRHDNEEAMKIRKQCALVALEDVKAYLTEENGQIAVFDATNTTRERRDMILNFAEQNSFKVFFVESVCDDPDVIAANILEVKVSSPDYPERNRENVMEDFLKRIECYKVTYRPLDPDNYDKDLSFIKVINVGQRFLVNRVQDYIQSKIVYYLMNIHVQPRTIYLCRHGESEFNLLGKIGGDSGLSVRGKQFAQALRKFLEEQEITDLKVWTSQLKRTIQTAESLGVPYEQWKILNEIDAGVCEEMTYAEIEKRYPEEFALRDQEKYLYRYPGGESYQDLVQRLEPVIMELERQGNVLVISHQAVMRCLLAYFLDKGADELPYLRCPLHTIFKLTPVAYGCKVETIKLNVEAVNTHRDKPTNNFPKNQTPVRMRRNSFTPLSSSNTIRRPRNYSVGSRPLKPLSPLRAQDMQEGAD

[5] = molecular target: 6-phosphofructo-2-kinase/fructose-2,6-bisphosphatase 1 (Homo sapiens, UniProt P16118); assay: Inhibition of recombinant human PFKFB1 using fructose 6 phosphate as substrate assessed as ADP generation after 1 hr by ADP Glo assay
Chain of 6-phosphofructo-2-kinase/fructose-2,6-bisphosphatase 1 (P16118 whole entry): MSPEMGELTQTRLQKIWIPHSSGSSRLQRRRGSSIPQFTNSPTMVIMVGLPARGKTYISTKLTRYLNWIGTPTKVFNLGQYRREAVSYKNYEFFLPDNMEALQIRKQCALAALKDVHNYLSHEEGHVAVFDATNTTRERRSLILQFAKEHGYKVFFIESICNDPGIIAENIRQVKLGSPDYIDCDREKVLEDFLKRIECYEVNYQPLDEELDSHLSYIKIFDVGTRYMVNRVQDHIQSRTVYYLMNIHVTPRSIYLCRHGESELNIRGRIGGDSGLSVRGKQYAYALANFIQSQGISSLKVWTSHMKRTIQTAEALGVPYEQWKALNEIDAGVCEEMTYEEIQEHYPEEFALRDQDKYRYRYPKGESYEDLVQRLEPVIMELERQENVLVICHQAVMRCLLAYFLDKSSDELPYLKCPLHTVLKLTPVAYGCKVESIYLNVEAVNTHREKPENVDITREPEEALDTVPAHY

[6] = molecular target: T1, 6-phosphofructo-2-kinase/fructose-2,6-bisphosphatase 3; assay: Inhibition of recombinant human PFKFB3 using fructose 6 phosphate as substrate assessed as ADP generation after 1 hr by ADP Glo assay
A549 = assay: Cytotoxicity against human A549 cells assessed as cell viability after 4 hrs; type: cell-based; details: a549, 4 h
Homo sapiens = organism: Homo sapiens; assay: Selectivity ratio of IC50 for recombinant human PFKFB2 to IC50 for recombinant human PFKFB3
Outline: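 Ratio of the PFKFB2 enzyme IC50 to the PFKFB3 enzyme IC50. Each IC50 is the mean of at least two independent measurements, reported in micromolar, with SEM ±0.2 log units.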

[7] = Efflux ratio of apparent intrinsic permeability in human Caco2 cells; type: ADME, cell-based; details: Caco-2
[8] = Volume of distribution at steady state in Wistar rat at 3.1 uM/kg, po and 2.5 uM/kg, iv; type: ADME, organism-based; details: in vivo, read-out: Vdss
Outline: (§2)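 Male Wistar Han rats, 10-12 weeks old (n=2), given 3.1 µMol/kg po and 2.5 µMol/kg iv in 5% DMSO / 95% Captisol (30% in water).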

[9] = Fraction unbound in mouse plasma; type: ADME, cell-free
[10] = Half life in human hepatocytes; type: ADME, cell-based, Hepatocyte
[11] = Apparent intrinsic permeability in human Caco2 cells at pH 6.5; type: ADME, cell-based; details: Caco-2, pH 6.5
[12] = Half life in rat hepatocytes; type: ADME, cell-based, Hepatocyte
[13] = Half life in Wistar rat at 2.5 uM/kg, iv; type: ADME, organism-based; details: in vivo; outline: as §2
[14] = AUC in nude mouse at 124 umol/kg; type: ADME, organism-based; details: plasma
[15] = Clearance in CD1 mouse at 2.5 uM/kg, po and iv; type: ADME, organism-based; details: in vivo
Outline: (§3)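 CD1 mice dosed po and iv at 2.5 µMol/kg.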

[16] = Half life in CD1 mouse at 2.5 uM/kg, iv; type: ADME, organism-based; details: in vivo; outline: as §3
[17] = Aqueous solubility of the compound at pH 7.4; type: physicochemical; details: buffer
[18] = Volume of distribution at steady state in CD1 mouse at 2.5 uM/kg, po and iv; type: ADME, organism-based; details: in vivo, read-out: Vdss; outline: as §3
[19] = Cmax in nude mouse at 124 umol/kg; type: ADME, organism-based; design: dose 124 umol/kg; details: in vivo
[20] = Half life in mouse hepatocytes; type: ADME, cell-based, Hepatocyte
[21] = Fraction unbound in human plasma; type: ADME, cell-free
[22] = Clearance in Wistar rat at 3.1 uM/kg, po and […] uM/kg, iv; type: ADME, organism-based; details: in vivo
[23] = Oral bioavailability in CD1 mouse at 2.5 uM/kg; type: ADME, organism-based; details: in vivo; outline: as §3
[24] = Fraction unbound in rat plasma; type: ADME, cell-free

Row | Compound | logD [1] | IC50 [2] | IC50 [3] | IC50 [4] | IC50 [5] | IC50 [6] | further results
1 | CC(C)Cn1cc(C#N)c2cc(S(=O)(=O)c3ccc(NC(=O)[C@@H]4CCCN4)cc3)ccc21 | 2.9 | 24.7 µM | > 30 µM | > 100 µM | 0.321 µM | 37.7 µM | 
2 | CC(C)Cn1c(N)c(C#N)c2cc(Oc3ccc(NC(=O)CN)cc3)ccc21 | 3.2 | 16.4 µM | > 30 µM | 2.52 µM | 3.18 µM | 0.177 µM | Activity (A549): Toxic
3 | N#Cc1c(N)[nH]c2ccc(Oc3ccc(NC(=O)CN)cc3)cc12 | 1.6 |  |  | 53.8 µM | > 100 µM | 2.32 µM | 
4 | CC(C)Cn1cc(C#N)c2cc(Sc3ccc(NC(=O)[C@@H]4CCCN4)cc3)ccc21 | > 4.3 | 14 µM |  | 0.19 µM | 1.66 µM | 0.111 µM | Activity (A549): Toxic
5 | N#Cc1cn(-c2ccccc2)c2ccc(Oc3ccc(NC(=O)[C@@H]4CCCN4)cc3)cc12 | > 4.3 | 8.71 µM |  | 0.374 µM | 1.93 µM | 0.027 µM | Activity (A549): Toxic
6 | CC(=O)Nc1ccc(Oc2ccc3[nH]c(N)c(C#N)c3c2)cc1 | 2.8 |  |  | > 100 µM | 24 µM | > 100 µM | 
7 | Cn1c(N)c(C#N)c2cc(Oc3ccc(NC(=O)CN)cc3)ccc21 | 1.9 | > 30 µM |  | 21.1 µM | 38.2 µM | 0.815 µM | 
8 | CCn1cc(C#N)c2cc(Oc3ccc(NC(=O)[C@H]4CCCN4)cc3)ccc21 | 2.8 | > 30 µM |  | > 100 µM | > 100 µM | 70.9 µM | 
9 | CCn1cc(C#N)c2cc(Oc3ccc(NC(=O)[C@@H]4CCCCN4)cc3)ccc21 | 2.7 | > 30 µM |  | 22 µM | 86.3 µM | 2.2 µM | 
10 | N#Cc1c[nH]c2ccc(Oc3ccc(NC(=O)CN)cc3)cc12 | 2.1 |  |  | 63.2 µM | 37.6 µM | 2.01 µM | 
11 | CC(C)Cn1cc(C#N)c2cc(Cc3ccc(NC(=O)[C@@H]4CCCN4)cc3)ccc21 | 3.9 | > 30 µM | > 30 µM | 1.45 µM | 5.92 µM | 0.199 µM | 
12 | Cc1noc(C)c1Cn1nc(C#N)c2cc(Oc3ccc(NC(=O)[C@@H]4CCCN4)cc3)ccc21 |  |  | 0.067 µM | 0.025 µM | 0.191 µM | 0.003 µM | 
13 | N#Cc1c(N)[nH]c2ccc(Oc3ccc(NC(=O)[C@H](N)CO)cc3)cc12 | 1.6 |  |  | > 100 µM | 61.5 µM | > 100 µM | 
14 | CCn1cc(C#N)c2cc(Oc3ccc(NC(=O)CN)cc3)ccc21 | 2.5 | > 30 µM |  | 22.8 µM | 18.4 µM | 0.562 µM | 
15 | CN(C)CCn1cc(C#N)c2cc(Oc3ccc(NC(=O)[C@@H]4CCCN4)cc3)ccc21 | 2.1 | > 30 µM | 7.48 µM | > 100 µM | 53.8 µM | 0.256 µM | 
16 | CC(C)Cn1cc(C#N)c2cc(N(C)c3ccc(NC(=O)[C@@H]4CCCN4)cc3)ccc21 | 3.8 | 13.7 µM | > 30 µM | 0.141 µM | 5 µM | 0.075 µM | Activity (A549): Toxic
17 | CCn1cc(C#N)c2cc(Oc3ccc(NC(=O)CNC)cc3)ccc21 | 2.7 | > 30 µM |  | 24.9 µM | 20.4 µM | 0.83 µM | 
18 | N#Cc1c(N)n(Cc2ccccc2)c2ccc(Oc3ccc(NC(=O)CN)cc3)cc12 | 2.9 | 12.6 µM | > 30 µM | 1.48 µM | 2.66 µM | 0.104 µM | Activity (A549): Toxic
19 | CCn1cc(C#N)c2cc(Oc3ccc(NC(=O)[C@@H]4CCCN4)cc3)ccc21 | 2.9 | 12 µM | 3.05 µM | 1.82 µM | 22.1 µM | 0.112 µM | Activity (A549): Non-toxic

Row | Compound | logD [1] | IC50 [2] | IC50 [3] | IC50 [4] | IC50 [5] | IC50 [6] | further results
20 | Cc1noc(C)c1Cn1cc(C#N)c2cc(Oc3ccc(NC(=O)[C@@H]4CCCN4)cc3)ccc21 | 2.8 | > 30 µM | 0.281 µM | 0.159 µM | 1.13 µM | 0.011 µM | 
21 | Cn1cc(-c2cn(C)c3ccc(Oc4ccc(NC(=O)[C@@H]5CCCN5)cc4)cc23)cn1 | 1.9 | 9.71 µM | 0.979 µM | 0.818 µM | 2.35 µM | 0.021 µM | Activity (A549): Non-toxic
22 | CCn1cc(C#N)c2cc(Oc3ccc(NC(=O)CN(C)C)cc3)ccc21 |  | > 30 µM |  | 76.1 µM | 62.9 µM | 9.83 µM | 
23 | CC(C)Cn1nc(C#N)c2cc(Oc3ccc(NC(=O)[C@@H]4CCCN4)cc3)ccc21 | 3.6 | 15.4 µM | 0.297 µM | 0.015 µM | 0.294 µM | 0.004 µM | Activity (A549): Toxic; Ratio IC50 (Homo sapiens): 4
24 | CCn1cc(C#N)c2cc(Oc3ccc(NC(=O)[C@@H]4CCN4)cc3)ccc21 |  | 19.6 µM |  |  | 3.74 µM | 0.086 µM | 
25 | O=C(/C=C/c1cccnc1)c1ccncc1 |  |  |  |  |  | > 100 µM | 
26 | CN(C)C(=O)Cn1c(N)c(C#N)c2cc(Oc3ccc(NC(=O)CN)cc3)ccc21 | 0.5 | > 30 µM | > 30 µM | 6.84 µM | 2.53 µM | 0.343 µM | 
27 | CNC(=O)Cn1cc(C#N)c2cc(Oc3ccc(NC(=O)[C@@H]4CCCN4)cc3)ccc21 | 1.4 | > 30 µM | 14 µM | 2.35 µM | 16.9 µM | 0.111 µM | 
28 | CCn1cc(C#N)c2cc(Oc3ccc(NC(=O)[C@@H]4CCC(=O)N4)cc3)ccc21 |  | > 30 µM |  | 23.7 µM | > 100 µM | 0.531 µM | 
29 | N#Cc1cn(CC2CCOCC2)c2ccc(Oc3ccc(NC(=O)[C@@H]4CCCN4)cc3)cc12 | 2.8 | > 30 µM | 0.633 µM | 0.429 µM | 3.47 µM | 0.048 µM | 
30 | CCn1cc(C#N)c2cc(Oc3ccc(N(C)C(=O)[C@@H]4CCCN4)cc3)ccc21 | 1.9 | > 30 µM |  | 76.5 µM | 72.3 µM | 23.1 µM | 
31 | CN1Cc2cc(-n3cc(C#N)c4cc(Oc5ccc(NC(=O)[C@@H]6CCCN6)cc5)ccc43)ccc2C1=O | 3 | 2.18 µM | 0.14 µM | 0.108 µM | 0.701 µM | 0.008 µM | Activity (A549): Non-toxic
32 | CC(C)Cn1cc(C#N)c2cc(Nc3ccc(NC(=O)[C@@H]4CCCN4)cc3)ccc21 | 2.7 | > 30 µM |  | 6.15 µM | 36.6 µM | 1.57 µM | 
33 | CC(C)Cn1cc(C#N)c2cc(Oc3ccc(NC(=O)[C@@H]4CCCN4)cc3)ccc21 | 3.5 | 5.77 µM | 0.343 µM | 0.384 µM | 2.06 µM | 0.023 µM | efflux ratio [7]: 4.6; Vd [8]: 0.4 L/kg; fraction unbound [9]: 0.0164; Activity (A549): Toxic; half-life [10]: 28 min; Papp [11]: 134 nm/s; half-life [12]: 21 min; half-life at […] [13]: 204 min; Ratio IC50 (Homo sapiens): 17; AUC [14]: 259 µM·h; clearance at […] [15]: 2.28 L/h/kg; half-life at […] [16]: 84 min; solubility [17]: 48 µM (≈ 19.3 µg/mL); Vd at […] [18]: 3.3 L/kg; Cmax [19]: 35 µM; half-life [20]: 21 min; fraction unbound [21]: 0.0033; clearance [22]: 0.12 L/h/kg; bioavailability at […] [23]: 42%; fraction unbound [24]: < 0.0003
34 | Cn1cc(-c2c[nH]c3ccc(Oc4ccc(NC(=O)[C@@H]5CCCN5)cc4)cc23)cn1 | 2.3 | > 30 µM | > 30 µM | 3.57 µM | 27.4 µM | 0.114 µM | 
35 | CCn1c(N)c(C#N)c2cc(Oc3ccc(NC(=O)CN)cc3)ccc21 | 2 | > 30 µM | > 30 µM | 9.18 µM | 25 µM | 0.514 µM | 
36 | N#Cc1c(N)[nH]c2ccc(Oc3ccc(NC(=O)[C@@H](N)CO)cc3)cc12 | 1.9 | > 30 µM | > 30 µM | 26.9 µM | 51.1 µM | 0.575 µM | 
37 | N#Cc1cn(Cc2ccccc2)c2ccc(Oc3ccc(NC(=O)[C@@H]4CCCN4)cc3)cc12 | 3.9 | 6.95 µM |  | 0.188 µM | 1.83 µM | 0.02 µM | Activity (A549): Toxic
